“Also recorded” adds a separate entry of the source.
How the values were obtained:
CYP1A1 [1] = biological target: T1, CYP1A1 (Homo sapiens, UniProt P04798); experiment: CYP1A1 inhibition in live HEK293 cells overexpressing CYP1A1; type: cell-based; conditions: for inhibition at 10 µM: human, live HEK293 cells overexpressing CYP1A1, % inhibition of CYP1A1 at 10 μM (Mean ± SD) HEK293 cells, HEK293 cells overexpressing CYP1A1; for selectivity for CYP1A1 over CYP1B1: ratio of live cell IC50 values CYP1B1/CYP1A1
T1 sequence (P04798 1-512): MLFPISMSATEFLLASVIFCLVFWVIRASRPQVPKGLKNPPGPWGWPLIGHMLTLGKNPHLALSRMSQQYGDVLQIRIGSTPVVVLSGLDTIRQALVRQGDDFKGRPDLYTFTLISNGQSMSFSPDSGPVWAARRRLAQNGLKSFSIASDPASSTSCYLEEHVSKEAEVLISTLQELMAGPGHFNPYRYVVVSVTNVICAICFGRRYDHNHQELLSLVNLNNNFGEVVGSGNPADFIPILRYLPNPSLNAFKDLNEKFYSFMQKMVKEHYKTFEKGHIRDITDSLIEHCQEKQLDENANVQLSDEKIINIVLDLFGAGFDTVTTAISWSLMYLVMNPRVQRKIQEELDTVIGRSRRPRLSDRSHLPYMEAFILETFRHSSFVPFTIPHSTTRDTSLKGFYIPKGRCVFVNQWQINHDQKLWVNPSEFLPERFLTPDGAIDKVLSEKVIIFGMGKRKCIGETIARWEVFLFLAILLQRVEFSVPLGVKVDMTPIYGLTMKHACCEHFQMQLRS

[2] = test system: CYP2A6, CYP2B6, CYP2C8, CYP2C9, CYP2C18, CYP2C19, CYP2D6, CYP2E1, CYP3A4; experiment: CYP2 and CYP3 subfamily panel inhibition in Sacchrosomes; type: biochemical; conditions: human, pH 7.4
Procedure, shortened: (§1)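 Kinetic microplate assay, 15 min reaction, using recombinant human P450s expressed in S. cerevisiae microsomes. Run in 100 mM potassium phosphate pH 7.4 with an NADPH-regenerating system (final: 0.04 units G6PDH, 1.3 mM NADP+, 3.3 mM glucose-6-phosphate, 3.3 mM MgCl2, 50 μM sodium citrate). Reaction started with substrate plus NADPH system. Test compound serially diluted from 20 μM final (CYP2E1: from 10 μM), 0.5% DMSO final. IC50 from Hill fit.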

CYP1B1 [3] = biological target: T2, CYP1B1 (Homo sapiens, UniProt Q16678); experiment: CYP1B1 inhibition in Sacchrosomes; type: biochemical
T2 sequence (Q16678 1-543): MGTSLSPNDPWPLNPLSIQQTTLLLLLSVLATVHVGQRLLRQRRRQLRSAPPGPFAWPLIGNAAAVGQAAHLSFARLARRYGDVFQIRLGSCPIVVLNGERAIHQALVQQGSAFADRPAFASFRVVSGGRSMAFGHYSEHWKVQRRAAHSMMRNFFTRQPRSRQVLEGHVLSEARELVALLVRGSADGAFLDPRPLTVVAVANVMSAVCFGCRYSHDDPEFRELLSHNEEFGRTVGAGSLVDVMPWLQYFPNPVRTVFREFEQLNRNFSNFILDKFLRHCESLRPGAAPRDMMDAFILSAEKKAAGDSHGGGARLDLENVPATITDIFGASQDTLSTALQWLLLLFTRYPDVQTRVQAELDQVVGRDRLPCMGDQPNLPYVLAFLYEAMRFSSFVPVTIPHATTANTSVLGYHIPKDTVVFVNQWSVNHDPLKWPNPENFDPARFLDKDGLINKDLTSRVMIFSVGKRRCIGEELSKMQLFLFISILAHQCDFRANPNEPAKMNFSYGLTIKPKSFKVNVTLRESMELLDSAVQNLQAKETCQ
Procedure, shortened: as §1

CYP1A2 [4] = biological target: T3, CYP1A2 (Homo sapiens, UniProt P05177); experiment: CYP1A2 inhibition in Sacchrosomes; type: biochemical
T3 sequence (P05177 1-516): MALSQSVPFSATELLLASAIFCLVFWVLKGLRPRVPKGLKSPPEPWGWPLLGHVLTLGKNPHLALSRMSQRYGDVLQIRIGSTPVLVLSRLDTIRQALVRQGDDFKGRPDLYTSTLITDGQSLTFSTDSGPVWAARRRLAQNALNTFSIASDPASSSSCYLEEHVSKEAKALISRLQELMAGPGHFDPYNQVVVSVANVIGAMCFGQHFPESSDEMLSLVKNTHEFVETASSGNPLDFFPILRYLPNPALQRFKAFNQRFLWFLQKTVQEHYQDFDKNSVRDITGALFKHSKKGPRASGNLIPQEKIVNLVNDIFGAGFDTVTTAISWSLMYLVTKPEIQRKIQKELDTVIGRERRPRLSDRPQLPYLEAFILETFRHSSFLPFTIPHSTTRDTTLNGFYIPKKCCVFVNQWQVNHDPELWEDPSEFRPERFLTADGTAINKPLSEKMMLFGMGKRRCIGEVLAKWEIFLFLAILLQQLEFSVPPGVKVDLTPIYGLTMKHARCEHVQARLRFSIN
Procedure, shortened: as §1

CYP1A1 [5] = biological target: T1, CYP1A1; experiment: CYP1A1 inhibition in yeast microsomes; type: biochemical
Procedure, shortened: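 Human CYP1A1 expressed in yeast microsomes (Sacchrosomes). […] IC50 from a four-parameter variable-slope sigmoidal (Hill) fit of uninhibited fraction against inhibitor concentration.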

[6] = test system: CYP1A1-overexpressing HEK293 cells; experiment: Protection of CYP1A1-overexpressing HEK293 cells from B[a]P toxicity; type: cell-based, human; conditions: compound at 3× IC50 concentration
Procedure, shortened: (§2)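 CYP1A1-expressing adherent HEK293 cells exposed to B[a]P at 0.05–100 μM, alone or with test compound. Viability read by MTT and checked by sulforhodamine B. EC50 (B[a]P concentration for 50% viability loss) taken from a dose–response curve of viability versus log B[a]P concentration, averaged over three independent experiments.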

CYP1B1 [7] = biological target: T2, CYP1B1; experiment: CYP1B1 inhibition in live human HEK293 cells; type: cell-based
Procedure, shortened: (§3)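 Live recombinant HEK293 cells, each expressing a single human CYP isoform. IC50 from a four-parameter variable-slope sigmoidal (Hill) fit of uninhibited fraction against inhibitor concentration.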

CYP2D6 = CYP2D6 (Homo sapiens, UniProt P10635); experiment: CYP2D6 inhibition in live human HEK293 cells; type: cell-based
Sequence of CYP2D6 (P10635 whole entry): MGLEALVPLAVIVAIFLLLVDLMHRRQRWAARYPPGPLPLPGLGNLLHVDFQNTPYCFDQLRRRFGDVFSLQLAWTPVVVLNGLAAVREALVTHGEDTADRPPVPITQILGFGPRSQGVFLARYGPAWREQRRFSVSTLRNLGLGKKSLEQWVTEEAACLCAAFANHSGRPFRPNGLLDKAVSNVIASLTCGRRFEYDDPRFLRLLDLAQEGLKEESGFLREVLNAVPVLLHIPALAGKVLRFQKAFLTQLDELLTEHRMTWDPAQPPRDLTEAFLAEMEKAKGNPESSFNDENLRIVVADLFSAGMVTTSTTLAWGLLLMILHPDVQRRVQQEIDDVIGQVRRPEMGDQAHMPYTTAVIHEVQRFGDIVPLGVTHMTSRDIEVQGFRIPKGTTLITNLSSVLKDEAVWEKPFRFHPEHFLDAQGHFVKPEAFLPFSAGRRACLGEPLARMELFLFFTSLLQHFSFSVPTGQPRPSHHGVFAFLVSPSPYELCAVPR
Procedure, shortened: as §3

CYP1A2 [8] = biological target: T3, CYP1A2; experiment: CYP1A2 inhibition in live human HEK293 cells; type: cell-based
Procedure, shortened: as §3

CYP3A4 = CYP3A4 (Homo sapiens, UniProt P08684); experiment: CYP3A4 inhibition in live human HEK293 cells; type: cell-based
Sequence of CYP3A4 (P08684 whole entry): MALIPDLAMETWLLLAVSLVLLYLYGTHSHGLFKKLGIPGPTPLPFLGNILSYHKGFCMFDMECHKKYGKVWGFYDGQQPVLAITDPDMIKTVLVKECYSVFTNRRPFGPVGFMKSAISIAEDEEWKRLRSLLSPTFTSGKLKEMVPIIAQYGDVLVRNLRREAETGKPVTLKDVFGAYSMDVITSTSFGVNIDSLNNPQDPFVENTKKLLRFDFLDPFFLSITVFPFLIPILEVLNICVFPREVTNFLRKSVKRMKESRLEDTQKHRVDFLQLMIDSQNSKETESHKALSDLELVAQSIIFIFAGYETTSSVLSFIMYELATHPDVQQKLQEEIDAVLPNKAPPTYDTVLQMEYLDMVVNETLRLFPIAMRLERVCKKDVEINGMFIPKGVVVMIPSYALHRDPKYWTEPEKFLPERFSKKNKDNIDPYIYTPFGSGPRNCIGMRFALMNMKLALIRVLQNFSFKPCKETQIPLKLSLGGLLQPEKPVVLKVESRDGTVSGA
Procedure, shortened: as §3

A549 cells = experiment: FACS cell cycle analysis of A549 lung cancer cells treated with B[a]P; type: cell-based, human; conditions: A549 (p53+); 4l at 3× IC50 before 15 μM B[a]P
Procedure, shortened: (§4)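 CYP1A1 expression in the cells confirmed by western blot. Cells preincubated 20 h with test compound, exposed to 15 μM B[a]P for 3 h, then released into fresh medium for 57 h. Cells trypsinised, PBS-washed and fixed 1 h in 70% ethanol at −20 °C. Treated with RNase (0.5 mg/mL) and stained with propidium iodide (50 μg/mL) for 1 h at 4 °C in the dark. Single cells gated; about 10 000 events collected; % G0/G1, S and G2/M reported.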

Calu-1 cells = experiment: FACS cell cycle analysis of Calu-1 lung cancer cells treated with B[a]P; type: cell-based, human; conditions: Calu-1 (p53-null); 4l at 3× IC50 before 15 μM B[a]P
Procedure, shortened: as §4

normal HEK293 cells = experiment: B[a]P toxicity in normal HEK293 cells; type: cell-based; conditions: Homo sapiens, HEK293, read-out: EC50 of B[a]P in normal HEK293 cells
Procedure, shortened: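 Adherent HEK293 cells exposed to a concentration series of B[a]P; viability read by MTT assay. EC50 is the B[a]P concentration giving 50% loss of viability, taken from a dose–response curve of viability versus log B[a]P concentration.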

[9] = Protection of CYP1A1-overexpressing HEK293 cells from B[a]P toxicity; type: cell-based, human; conditions: human, CYP1A1-overexpressing HEK293 cells
Procedure, shortened: as §2

Row | Compound | IC50 (CYP1A1 [1]) | inhibition at 10 µM (CYP1A1 [1]) | IC50 at 15 min [2] | IC50 (CYP1B1 [3]) | IC50 (CYP1A2 [4]) | IC50 (CYP1A1 [5]) | inhibition at 10 µM (CYP1A1 [5]; human, % inhibition of CYP1A1 at 10 μM (Mean ± SD) Sacchrosomes, 10 μM, Sacchrosomes) | IC50 (CYP1B1 [7]) | IC50 (CYP2D6) | IC50 (CYP1A2 [8]) | IC50 (CYP3A4) | selectivity for CYP1A1 over CYP1B1 (CYP1A1 [1]) | protection from CYP1A1-mediated B[a]P toxicity [6] | effect on B[a]P-mediated S-phase block (A549 cells) | effect on B[a]P-mediated S-phase block (Calu-1 cells) | EC50 (normal HEK293 cells) | EC50 [9]
1 | COc1c(C(=O)C=Cc2cccnc2)c(O)c(OC)c2occc12 [3g, 1-(6-Hydroxy-4,7-dimethoxybenzofuran-5-yl)-3-(pyridin-3-yl)prop-2-en-1-one] | 470 nM | 99% | > 20000 nM | 660 ± 40 nM | 170 ± 20 nM | 340 ± 30 nM | 97% | 270 nM |  |  |  |  | completely protected |  |  |  | 
2 | COc1c(C(=O)C=Cc2ccsc2)c(O)c(OC)c2occc12 [3r, 1-(6-Hydroxy-4,7-dimethoxybenzofuran-5-yl)-3-(thiophen-3-yl)prop-2-en-1-one] |  |  | > 20000 nM | 780 ± 40 nM | 4200 ± 800 nM | 280 ± 30 nM |  |  |  |  |  |  |  |  |  |  | 
3 | c1ccc2c(c1)cc1ccc3cccc4ccc2c1c34 [B[a]P, benzo[a]pyrene, reference compound] |  |  |  |  |  |  |  |  |  |  |  |  |  |  |  | 14000 nM | 1400 nM

Now from value to compound, other results behind:

Row | IC50 (CYP1A1 [1]) | inhibition at 10 µM (CYP1A1 [1]) | IC50 at 15 min [2] | IC50 (CYP1B1 [3]) | IC50 (CYP1A2 [4]) | IC50 (CYP1A1 [5]) | inhibition at 10 µM (CYP1A1 [5]; human, % inhibition of CYP1A1 at 10 μM (Mean ± SD) Sacchrosomes, 10 μM, Sacchrosomes) | IC50 (CYP1B1 [7]) | IC50 (CYP2D6) | IC50 (CYP1A2 [8]) | IC50 (CYP3A4) | selectivity for CYP1A1 over CYP1B1 (CYP1A1 [1]) | Compound | protection from CYP1A1-mediated B[a]P toxicity [6] | effect on B[a]P-mediated S-phase block (A549 cells) | effect on B[a]P-mediated S-phase block (Calu-1 cells) | EC50 (normal HEK293 cells) | EC50 [9]
4 | 1840 ± 140 nM | 87% |  |  |  |  |  | 566 ± 80 nM | > 10000 nM | > 10000 nM | > 10000 nM |  | COc1c2c(c(OC)c3occc13)OC(c1ccccc1)CC2=O (stereo not drawn) [4a, 4,9-Dimethoxy-7-phenyl-6,7-dihydro-5H-furo[3,2-g]chromen-5-one] |  |  |  |  | 
5 | 450 ± 60 nM |  |  |  |  |  |  | 4160 ± 250 nM | > 10000 nM | > 10000 nM | > 10000 nM | 9.2 fold | COc1c2c(c(OC)c3occc13)OC(c1cccnc1)CC2=O (stereo not drawn) [4e, 4,9-Dimethoxy-7-(pyridin-3-yl)-6,7-dihydro-5H-furo[3,2-g]chromen-5-one] |  |  |  |  | 
6 | 140 ± 40 nM |  |  |  |  |  |  | 23800 ± 1200 nM | > 10000 nM | > 10000 nM | > 10000 nM | 170 fold | COc1c2c(c(OC)c3occc13)OC(c1ccc(F)c(Br)c1)CC2=O (stereo not drawn) [4l, 7-(3-Bromo-4-fluorophenyl)-4,9-dimethoxy-6,7-dihydro-5H-furo[3,2-g]chromen-5-one] | completely protected | restored into the cell cycle; also recorded: preponderantly released from the block; also recorded: prevented manifestation of B[a]P-mediated S-phase block | restored into the cell cycle; also recorded: preponderantly released from the block; also recorded: prevented manifestation of B[a]P-mediated S-phase block |  | 
